# Results from ChEMBL document CHEMBL1153905, “Functionalized 3-benzylidene-indolin-2-ones: inducers of NAD(P)H-quinone oxidoreductase 1 (NQO1) with antiproliferative activity” (Bioorg Med Chem, 2009).
# Key:
# [1] = target: T1, CYP1A1 (Mus musculus, UniProt P00184); test: Induction of CYP1A1 activity in mouse Hepa-1c1c7 cells assessed as induction ratio at 0.1 uM after 48 hrs by EROD assay relative to control; type: ADME, cell-based
# T1 sequence (P00184 whole entry): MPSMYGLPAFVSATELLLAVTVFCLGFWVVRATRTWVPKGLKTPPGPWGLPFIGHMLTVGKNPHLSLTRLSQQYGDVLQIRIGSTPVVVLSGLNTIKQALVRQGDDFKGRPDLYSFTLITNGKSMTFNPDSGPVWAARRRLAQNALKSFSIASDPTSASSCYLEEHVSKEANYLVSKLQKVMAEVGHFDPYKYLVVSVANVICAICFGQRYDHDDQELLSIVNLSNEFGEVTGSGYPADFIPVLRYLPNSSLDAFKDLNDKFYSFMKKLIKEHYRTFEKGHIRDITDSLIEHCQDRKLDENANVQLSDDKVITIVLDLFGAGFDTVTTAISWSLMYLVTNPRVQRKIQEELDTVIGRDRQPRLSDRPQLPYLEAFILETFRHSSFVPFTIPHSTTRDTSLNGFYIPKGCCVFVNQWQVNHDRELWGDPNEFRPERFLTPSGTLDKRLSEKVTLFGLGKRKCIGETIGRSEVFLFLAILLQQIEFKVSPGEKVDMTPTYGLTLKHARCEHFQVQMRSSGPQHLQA
# Outline: (§1)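 About 10,000 Hepa1c1c7 cells/well cultured 24 h, then compound (0.5% DMSO final) for 48 h, at roughly 4 × the concentration doubling NQO1 activity. After PBS wash, cells given 5 µM 7-ethoxyresorufin plus 2 mM salicylamide, 37 °C, 40 min; resorufin fluorescence ex 530/em 590 nm, corrected for compound fluorescence. Ratio = (treated − blank)/(DMSO control − blank); mean ± SD, n = 3.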
# [2] = Cytotoxicity against mouse Hepa-1c1c7 cells after 48 hrs by MTT assay; type: cell-based; settings: hepa-1c1c7, 48 h
# Outline: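 Murine hepatoma cells in α-MEM with 10% heat- and charcoal-treated fetal calf serum, passages 6–17; MTT read-out as for the cancer lines but with 48 h compound exposure. Highest concentration tested 25 µM. IC50 from survival-versus-concentration curve; mean and SD, n = 3.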
# [3] = target: NAD(P)H dehydrogenase [quinone] 1 (Mus musculus) (UniProt Q64669); test: Induction of NQO1 activity in mouse Hepa-1c1c7 cells assessed as induction ratio at 0.1 uM after 48 hrs by MTT assay relative to control; type: cell-based
# Outline: (§2)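 Hepa1c1c7 cells, 10,000 per well, 24 h, were then treated 48 h (DMSO ≤0.5%). Digitonin/EDTA lysates were assayed for menadione-dependent MTT-formazan formation using a G6P/G6PDH NADPH-generating mix with FAD at pH 7.4. The reaction ran 5 min, was stopped with dicoumarol, and read at A590. Degree of induction = (A test − blank)/(A control − blank). Ratios were read off the induction–concentration plot at the EROD test concentration.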
# [4] = target: T1, CYP1A1; test: Induction of CYP1A1 activity in mouse Hepa-1c1c7 cells assessed as induction ratio at 5 nM after 48 hrs by EROD assay relative to control; type: ADME, cell-based
# Outline: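 Hepa1c1c7 cells were seeded at 10,000 per well and grown 24 h. They were then exposed 48 h to compound (final DMSO 0.5% v/v) at about 4 × the NQO1 CD. After a PBS wash, cells got 5 µM 7-ethoxyresorufin plus 2 mM salicylamide in medium, 37 °C, 40 min. Resorufin was read at ex 530/em 590 nm, corrected for compound fluorescence. Ratio = (F treated − blank)/(F DMSO control − blank); mean ± SD, n = 3.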
# [5] = Ratio of induction of NQO1 activity to induction of CYP1 activity in mouse Hepa-1c1c7 cells at 5 nM after 48 hrs
# [6] = target: NAD(P)H dehydrogenase [quinone] 1 (Mus musculus) (UniProt Q64669); test: Induction of NQO1 activity in mouse Hepa-1c1c7 cells assessed as induction ratio at 5 nM after 48 hrs by MTT assay relative to control; type: cell-based; outline: as §2
# [7] = target: NAD(P)H dehydrogenase [quinone] 1 (Mus musculus) (UniProt Q64669); test: Induction of NQO1 activity in mouse Hepa-1c1c7 cells assessed as induction ratio at 10 uM after 48 hrs by MTT assay relative to control; type: cell-based; outline: as §2
# [8] = target: T1, CYP1A1; test: Induction of CYP1A1 activity in mouse Hepa-1c1c7 cells assessed as induction ratio at 10 uM after 48 hrs by EROD assay relative to control; type: ADME, cell-based; outline: as §1
# [9] = tested on: HCT-116; test: Cell cycle arrest in human HCT116 cells released from G1 block assessed as accumulation at sub G1 phase at 15 uM after 24 hrs by flow cytometry; type: functional
# [10] = Selectivity ratio of IC50 for human CCL186 cells to IC50 for human HCT116 cells; type: ADME, cell-based, HCT-116; settings: CCL186 cells and HCT116 cells, read-out: Ratio IC50
# Outline: (§3)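 MTT assay. MCF7 and CCL186 cells were grown in EMEM/10% FBS, HCT116 in McCoy's 5A/10% FBS. Seeding was 10,000 (MCF7), 4000 (HCT116) and 5000 (CCL186) cells per well, 24 h. Compound exposure was 72 h, DMSO ≤1% final. MTT 0.5 mg/ml for 3 h, formazan dissolved in DMSO, A590. IC50 came from sigmoidal survival curves, with 3 separate occasions per concentration. Ratio = IC50 CCL186 / IC50 of the cancer line.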
# [11] = tested on: HCT-116; test: Cell cycle arrest in human HCT116 cells released from G2 block assessed as accumulation at sub G1 phase at 15 uM after 24 hrs by flow cytometry; type: functional
# [12] = tested on: HCT-116; test: Cell cycle arrest in human HCT116 cells released from G2 block assessed as accumulation at G1 phase at 15 uM after 24 hrs by flow cytometry; type: functional
# [13] = tested on: HCT-116; test: Cell cycle arrest in human HCT116 cells released from G2 block assessed as accumulation at S phase at 15 uM after 24 hrs by flow cytometry; type: functional
# [14] = tested on: HCT-116; test: Cell cycle arrest in human HCT116 cells released from G1 block assessed as accumulation at G2/M phase at 15 uM after 24 hrs by flow cytometry; type: functional
# [15] = target: T1, CYP1A1; test: Induction of CYP1A1 activity in mouse Hepa-1c1c7 cells assessed as induction ratio at 0.05 uM after 48 hrs by EROD assay relative to control; type: ADME, cell-based; outline: as §1
# [16] = tested on: HCT-116; test: Cell cycle arrest in human HCT116 cells released from G1 block assessed as accumulation at S phase at 15 uM after 24 hrs by flow cytometry; type: functional
# [17] = target: NAD(P)H dehydrogenase [quinone] 1 (Mus musculus) (UniProt Q64669); test: Induction of NQO1 activity in mouse Hepa-1c1c7 cells assessed as induction ratio at 0.05 uM after 48 hrs by MTT assay relative to control; type: cell-based; outline: as §2
# [18] = tested on: HCT-116; test: Antiproliferative activity against human HCT116 cells after 72 hrs by MTT assay; type: functional, cell-based; settings: HCT-116, 72 h
# Outline: (§4)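 Cells seeded at 10,000 (MCF7), 4000 (HCT116) or 5000 (CCL186) per well and grown 24 h; MCF7 and CCL186 in EMEM with pyruvate, glutamine, 10% FBS; HCT116 in McCoy's 5A with 10% FBS. Compounds from DMSO stocks (≤1% DMSO final), 72 h exposure; MTT 0.5 mg/ml for 3 h, formazan in DMSO read at 590 nm. IC50 from sigmoidal survival curve, three separate occasions.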
# [19] = tested on: HCT-116; test: Cell cycle arrest in human HCT116 cells released from G1 block assessed as accumulation at G1 phase at 15 uM after 24 hrs by flow cytometry; type: functional
# [20] = Antiproliferative activity against human CCL186 cells after 72 hrs by MTT assay; type: cell-based; settings: CCL186, 72 h; outline: as §4
# [21] = tested on: HCT-116; test: Cell cycle arrest in human HCT116 cells released from G2 block assessed as accumulation at G2/M phase at 15 uM after 24 hrs by flow cytometry; type: functional
# [22] = tested on: MCF7; test: Selectivity ratio of IC50 for human CCL186 cells to IC50 for human MCF7 cells; outline: as §3
# [23] = tested on: MCF7; test: Antiproliferative activity against human MCF7 cells after 72 hrs by MTT assay; type: functional, cell-based; settings: MCF7, 72 h; outline: as §4
# Chain of NAD(P)H dehydrogenase [quinone] 1 (Mus musculus) (Q64669 whole entry): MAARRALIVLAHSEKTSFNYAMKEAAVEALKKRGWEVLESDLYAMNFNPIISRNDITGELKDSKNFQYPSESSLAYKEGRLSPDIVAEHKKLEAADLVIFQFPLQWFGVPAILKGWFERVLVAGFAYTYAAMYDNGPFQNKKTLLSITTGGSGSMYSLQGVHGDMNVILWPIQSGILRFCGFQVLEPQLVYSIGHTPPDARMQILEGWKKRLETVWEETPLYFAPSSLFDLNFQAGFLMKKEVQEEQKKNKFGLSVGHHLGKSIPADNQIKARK
SMILES,"fold induction at 48 h, 0.1 µM [1]",IC50 [2] [µM],Ratio [3],"fold induction at 48 h, 0.005 µM [4]",Ratio [5],Ratio [6],further results
O=C1Nc2ccccc2/C1=C\c1cccc(C(F)(F)F)c1,1.4,3.9,3.85,,,,
COc1cccc(/C=C2/C(=O)Nc3cc(Cl)ccc32)c1,1.51,> 25,2.56,,,,
O=C1Nc2ccccc2/C1=C1\C(=O)Nc2cc(C(F)(F)F)ccc21,,> 25,,3.01,0.99,2.99,
O=C1Nc2ccccc2/C1=C1\C(=O)Nc2cc(F)ccc21,,> 25,,2.75,0.93,2.56,
O=C1Nc2ccccc2/C1=C\c1ccc(Cl)cc1Cl,,10.6,,,,,"Ratio [7]: 4.24; fold induction at 48 h, 10 µM [8]: 1.21"
O=C1Nc2ccccc2/C1=C1\C(=O)Nc2ccccc21 [ISOINDIGO],1.44,> 25,2.8,,,,
O=C1Nc2cc(C(F)(F)F)ccc2/C1=C1\C(=O)Nc2ccc(F)cc21,,> 25,,3.72,0.83,3.09,
O=C1Nc2ccccc2/C1=C\c1ccccn1,,19.9,,,,,"Ratio [7]: 3.92; fold induction at 48 h, 10 µM [8]: 1.08"
O=C1Nc2cc(F)ccc2/C1=C\c1cccc(C(F)(F)F)c1,,2.2,,,,,"Activity [9]: 12.68%; selectivity ratio [10]: 0.8; Activity [11]: 2.49%; Activity [12]: 64.15%; Activity [13]: 8.82%; Activity [14]: 14.58%; fold induction at 48 h, 0.05 µM [15]: 1.23; Activity [16]: 8.04%; Ratio [17]: 3.31; IC50 [18]: 8.4 µM; Activity [19]: 64.93%; IC50 [20]: 7.5 µM; Activity [21]: 25%; Ratio IC50 [22]: 0.9; IC50 [23]: 8.9 µM"
